Experimental data reported in ChEMBL document CHEMBL1134393, “Synthesis and biological activity of analogues of the antidiabetic/antiobesity agent 3-guanidinopropionic acid: discovery of a novel aminoguanidinoacetic acid antidiabetic agent” (2001).

What was measured:
[1] = In vivo blood glucose was determined in obese, hyperglycemic, hyperinsulinemic, insulin-resistant KKAy mice after a dose of 500 mg/kg for 4 days; format: functional, Mus musculus
In short: (§1)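 KKAy mice (KK female × Ay male cross) allocated to treatment or control groups (n = 6) after pretest glucose. Compound given in food, equivalent to 500 mg/kg per day for 4 days. Nonfasting blood drawn from the retroorbital sinus; glucose measured by autoanalyzer. Result expressed as treated/control glucose ratio (T/C). Wilcoxon rank sum test applied when T/C < 0.80.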

[2] = species on record: Rattus norvegicus; assay: (§2) In vitro [14C]- creatine uptake (1 mM) was determined in rat A10 smooth muscle cells at a concentration of (1 mM); format: functional
In short: (§3)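 Rat A10 smooth muscle cells grown in DMEM with 10% FBS and used in log-phase growth. Cells washed, then incubated at 37 °C in Hanks buffer (pH 7.4, 10 mM Hepes, 20 mM glucose, 0.2% fatty-acid-free BSA) with [14C]creatine (1 mM) plus test compound (1 mM) for 30–120 min. Ice-cold washes, NaOH lysis, scintillation counting. Uptake normalised to medium specific activity and extract protein; reported as % inhibition.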

[3] = biological target: Creatine kinase M-type (Oryctolagus cuniculus) (UniProt P00563); assay: In vitro kinase activity (phosphorylation) of creatine kinase was determined
Chain of Creatine kinase M-type (Oryctolagus cuniculus) (P00563 whole entry, looked up): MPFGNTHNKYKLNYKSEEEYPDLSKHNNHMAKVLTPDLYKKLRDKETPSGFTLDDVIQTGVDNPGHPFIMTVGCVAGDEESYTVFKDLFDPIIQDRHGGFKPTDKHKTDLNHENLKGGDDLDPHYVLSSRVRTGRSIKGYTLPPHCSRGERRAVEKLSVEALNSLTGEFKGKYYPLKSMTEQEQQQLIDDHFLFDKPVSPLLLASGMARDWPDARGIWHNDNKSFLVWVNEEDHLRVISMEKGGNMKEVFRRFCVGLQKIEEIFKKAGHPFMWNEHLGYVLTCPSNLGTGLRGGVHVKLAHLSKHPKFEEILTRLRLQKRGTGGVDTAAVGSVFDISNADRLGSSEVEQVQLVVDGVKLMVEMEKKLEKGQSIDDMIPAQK

[4] = In vivo blood glucose was determined in obese, hyperglycemic, hyperinsulinemic, insulin-resistant […] after a dose of 500 mg/kg for 4 days; format: functional, Mus musculus; in short: as §1
[5] = tested on: A10; assay: as §2; format: functional; in short: as §3
[6] = biological target: Sodium- and chloride-dependent creatine transporter 1 (Rattus norvegicus) (UniProt P28570); assay: In vitro [14C]- creatine uptake (1 mM) was determined in rat A10 smooth muscle cells at a concentration of (1 mM)

Row | Compound | MISS T/C [1] | further results
1 | Cl.NC(=O)CCN=C(N)N | 0.96 | –
2 | N=C(N)NCCS(=O)(=O)O | 0.91 | –
3 | N=C(N)NCCC[C@H](N)C(=O)O [ARGININE] | 1.02 | –
4 | O=C(O)CCNc1nc2ccccc2[nH]1 | 0.95 | –
5 | N#CN/C(N)=N\CCC(=O)O | 0.92 | –
6 | Cl.N=C(N)NCCC(=O)NO | 1.05 | –
7 | O=C(O)CCNC1=NCCN1 | 0.97 | –
8 | O=C(O)CCn1ccnc1 | 0.81 | –
9 | N=C(N)N1CCCC(C(=O)O)C1 (stereo unspecified) | 1 | –
10 | N=C(N)Nc1ccc(C(=O)O)cc1 [4-GUANIDINO-BENZOIC ACID] | 0.8 | –
11 | CCCCCCN=C(N)NCCC(=O)O | 0.85 | –
12 | CCc1cc(O)nc(NCCC(=O)O)n1 | 0.96 | –
13 | N=C(N)NNCC(=O)O | 0.61 | Inhibition [2]: 36%; Activity [3]: 0.5
14 | O=C(O)CCNc1[nH]cnc2ncnc1-2 | 0.85 | –
15 | O=C(O)CCNC1=NCCS1 | 0.85 | –
16 | CSC(=N)NCCC(=O)O | 1.1 | –
17 | N=C(N)S/C=C\C(=O)O [ZAPA] | 0.68 | –
18 | O=C(O)Cc1c[nH]cn1 [IMIDAZOLE ACETIC ACID] | 0.68 | –
19 | C/N=C(\N)NCCC(=O)O | 1.02 | –
20 | Cl.N=C(N)CCCC(=O)O | 0.93 | –
21 | N=C(N)NCC(Cc1ccccc1)C(=O)O (stereo unspecified) | 0.93 | –
22 | N=C(N)NCC(O)C(=O)O (stereo unspecified) | 1.1 | –
23 | N=C(N)c1ccccc1NCCC(=O)O | 0.73 | –
24 | N=C(N)NCCCC(=O)O | 0.8 | –
25 | Nc1ncnc2nn(CCC(=O)O)cc12 | 1.08 | –
26 | NC(=O)NCCC(=O)O | 1.06 | –

Row | Compound | MISS T/C [1] | further results
27 | CC(CN=C(N)N)C(=O)O (stereo unspecified) | 0.86 | –
28 | N=C(N)NCCC(=O)O [OMPENACLID] | – | MISS T/C [4]: 0.52; Inhibition [5]: 97%; Activity [3]: 5
29 | N=C(N)NCCc1c[nH]c(S)n1 | 0.8 | –
30 | O=C(O)CCNc1ccccn1 | 0.2 | –
31 | N=C(N)N[C@H]1CCCC[C@@H]1C(=O)O | 0.93 | –
32 | N/C(=N/CCC(=O)O)N[N+](=O)[O-] | 0.84 | –
33 | Nc1cccc(CC(=O)O)n1 | 1.08 | –
34 | Cl.N=C(N)NC/C(=N/O)C(=O)O | 0.97 | –
35 | N=C(N)N[C@H]1CCC[C@H]1C(=O)O | 0.97 | –
36 | Cl.N=C(N)SCC(=O)O | 0.86 | –
37 | N[C@@H](Cc1c[nH]cn1)C(=O)O [HISTIDINE] | 0.8 | –
38 | N=C(N)N[C@H]1CCCC[C@H]1C(=O)O | 0.92 | –
39 | Cl.N=C(N)S/C=C\C(=O)O | 0.95 | –
40 | N=C(N)NC(CC(=O)O)c1ccccc1 (stereo unspecified) | 0.95 | –
41 | Nc1cccc[n+]1CCC(=O)[O-] | 1.07 | –
42 | CC(CC(=O)O)N=C(N)N (stereo unspecified) | 0.77 | –
43 | N=C(N)c1ccc(CC(=O)O)[nH]1 | 1.1 | –
44 | Nc1ccc[n+](CC(=O)O)c1.[Cl-] | 0.94 | –
45 | Cl.N=C(N)CSCC(=O)O | 0.92 | –
46 | N=C(N)NCCP(=O)(O)O | 0.81 | –
47 | O=C(O)CCNc1nccs1 | 0.99 | –
48 | N=C(N)SCCC(=O)O | 0.53 | –
49 | CC(=O)NC(=N)NCCC(=O)O | 0.88 | –
50 | O=C(O)CCNc1nc2ccccc2s1 | 0.87 | –
51 | N=C(N)c1cccn1CCC(=O)O | 0.93 | –
52 | N=C(N)NCC(S)C(=O)O (stereo unspecified) | 0.83 | –

Row | Compound | MISS T/C [1] | further results
53 | Cl.Cl.N/C(=N\CCC(=O)O)c1ccccc1N | 0.92 | –
54 | CCCCCC(CC(=O)O)N=C(N)N (stereo unspecified) | 0.88 | –
55 | O=C(O)CCNc1ncccn1 | 1.01 | –
56 | C/N=C(\NC)SCCC(=O)O.Cl | 1.06 | –
57 | CN(C)C(=N)SCCC(=O)O.Cl | 1.08 | –
58 | CCOC(=O)CCN=C(N)N.Cl | 0.87 | –
59 | N=C(N)NCC(=O)O [GUANIDINO ACETATE] | 0.62 | –
60 | CN(CC(=O)O)C(=N)N [CREATINE] | – | Inhibition [6]: 92%; Activity [3]: 100
61 | COC(=O)NC(=N)NCCC(=O)O | 0.88 | –
62 | N=C(N)N1CCCCC1CC(=O)O (stereo unspecified) | 0.91 | –
63 | CN(CCC(=O)O)C(=N)N | 1.02 | –
64 | Nc1ncnc2c1cnn2CCC(=O)O | 1.27 | –
65 | O=C(O)CCn1cccn1 | 1.11 | –
66 | N=C(N)N[C@H]1CCC[C@@H]1C(=O)O | 0.9 | –
67 | NC(N)=NC[C@H](N)C(=O)O | 0.35 | –
68 | N=C(N)NOCC(=O)O | 0.83 | –
69 | Cl.N=C(N)SCCCC(=O)O | 0.87 | –
70 | CC(=N)NCCC(=O)O | 0.77 | –
71 | N=C(N)NCCc1nnn[nH]1 | 0.94 | –
72 | C/N=C(\N)SCCC(=O)O.Cl | 0.59 | –
73 | Cl.NC(N)=NC[C@@H](N)C(=O)O | 0.92 | –
74 | N/C(S)=N/CCC(=O)O | 0.99 | –
75 | CNC(CN=C(N)N)C(=O)O.Cl.Cl (stereo unspecified) | 0.96 | –
76 | CCCCCC(CN=C(N)N)C(=O)O (stereo unspecified) | 0.79 | –
